# Calls of active or inactive are those of the source. The calls are words filed in the database; no cut-off is given here.
# Assays:
# Vero = test: Cytotoxicity against African green monkey Vero cells at 10 uM after 24 hrs by MTS assay; format: cell-based; settings: chlorocebus sabaeus
# Poliovirus 1 [1] = test: Antiviral activity against Human poliovirus type 1 infected in mouse assessed as viral titer in spleen at 10 mg/kg, ip administered 1 hr post infection once daily for 5 days measured after 7 days by plaque assay; format: functional, organism-based; set-up: dose 10 mg/kg
# HeLa [2] = test: Cytotoxicity against human HeLa cells at 10 uM by MTS assay; format: cell-based
# Outline: (§1)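 HeLa cells at ~80% confluence, uninfected, exposed to 1–100 μM PPMO or water (mock) in serum-free DMEM-F-12 (1:1) for 24 h. MTS reagent was added for 4 h and absorbance read at 492 nm. Viability was expressed as percent of water-treated cells (set to 100%), averaged over 12 wells.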
# Poliovirus 1 [3] = test: Antiviral activity against Human poliovirus type 1 infected in mouse assessed as protection from virus-induced death at 10 mg/kg, ip administered 1 hr post infection once daily for 5 days measured after 10 days by plaque assay; format: functional, organism-based; set-up: dose 10 mg/kg
# Outline: (§2)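 Poliovirus receptor transgenic (cPVR) mice, about 10 weeks old, were infected i.p. with 3 × 10^8 PFU wt PV1. They received 200 μg (~10 mg/kg) PPMO in 500 μl sterile PBS i.p., or PBS alone, at 1 h p.i. and then every 24 h ([…]; 6 mice per group). Mice were monitored daily for paralysis and death, and euthanized at near-total paralysis.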
# Poliovirus 1 [4] = test: Antiviral activity against Human poliovirus type 1 infected in mouse assessed as viral titer in brain at 10 mg/kg, ip administered 1 hr post infection once daily for 5 days measured after 7 days by plaque assay; format: functional, organism-based; set-up: dose 10 mg/kg
# SK-N-MC = test: Cytotoxicity against human SK-N-MC cell at 10 uM after 24 hrs by MTS assay; format: cell-based
# Poliovirus 1 [5] = test: Antiviral activity against Human poliovirus type 1 infected in Human HeLa cell assessed as inhibition of translation at 10 uM by luciferase reporter gene assay; format: functional, organism-based
# Outline: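 HeLa cells were pretreated 4 h with 10 μM PPMO, then electroporated with 20 μg noncapped PV1-Luc replicon RNA (IRES-driven). They were kept in medium with 10 μM PPMO, with or without 2 mM guanidine HCl, at 37°C in 5% CO2. Luciferase in cell lysates was read at 1-h intervals after transfection. Two experiments were averaged.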
# Poliovirus 1 [6] = test: Antiviral activity against Human poliovirus type 1 infected in mouse assessed as protection from virus-induced paralytic symptom at 10 mg/kg, ip administered 1 hr post infection once daily for 5 days measured after 10 days by plaque assay; format: functional, organism-based; set-up: dose 10 mg/kg; outline: as §2
# Poliovirus 1 [7] = test: Antiviral activity against Human poliovirus type 1 infected in mouse assessed as viral titer in muscle at 10 mg/kg, ip administered 1 hr post infection once daily for 5 days measured after 8 days by plaque assay; format: functional, organism-based; set-up: dose 10 mg/kg; settings: Muscle tissue
# HeLa [8] = test: Cytotoxicity against human HeLa cells 10 uM after 24 hrs by MTS assay; format: cell-based; outline: as §1
# Poliovirus 1 [9] = test: Antiviral activity against Human poliovirus type 1 infected in mouse assessed as viral titer in large intestine at 10 mg/kg, ip administered 1 hr post infection once daily for 5 days measured after 7 days by plaque assay; format: functional, organism-based; set-up: dose 10 mg/kg
# Poliovirus 1 [10] = test: Antiviral activity against Human poliovirus type 1 infected in mouse assessed as viral titer in muscle at 10 mg/kg, ip administered 1 hr post infection once daily for 5 days measured after 10 days by plaque assay; format: functional, organism-based; set-up: dose 10 mg/kg; settings: Muscle tissue
# Poliovirus 1 [11] = test: Antiviral activity against Human poliovirus type 1 infected in mouse assessed as viral titer in large intestine at 10 mg/kg, ip administered 1 hr post infection once daily for 5 days measured after 10 days by plaque assay; format: functional, organism-based; set-up: dose 10 mg/kg
# Poliovirus 1 [12] = test: Antiviral activity against Human poliovirus type 1 infected in Human HeLa cell after 21 hrs post infection by plaque assay; format: functional, organism-based; settings: Enterovirus C
# Outline: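 HeLa cells infected with cDNA-derived PV1 (MOI 0.1), then treated after infection with 2 to 100 μM PPMO. Supernatant virus was titrated by plaque assay on HeLa monolayers 21 h later: 1% agar overlay, 36 h at 37°C, formaldehyde fixation, crystal violet staining and plaque count. IC50 was taken from triplicate samples.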
# Poliovirus 1 [13] = test: Antiviral activity against Human poliovirus type 1 infected in mouse assessed as viral titer in small intestine at 10 mg/kg, ip administered 1 hr post infection once daily for 5 days measured after 8 days by plaque assay; format: functional, organism-based; set-up: dose 10 mg/kg
# Poliovirus 1 [14] = test: Antiviral activity against Human poliovirus type 1 infected in mouse assessed as viral titer in brain at 10 mg/kg, ip administered 1 hr post infection once daily for 5 days measured after 10 days by plaque assay; format: functional, organism-based; set-up: dose 10 mg/kg
# Poliovirus 1 [15] = test: Antiviral activity against Human poliovirus type 1 infected in Human HeLa cell assessed as inhibition of translation at 10 ug/ml by luciferase reporter gene assay; format: functional, organism-based
# Outline: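 In-cell translation control: HeLa cells electroporated with 20 μg PV1-Luc replicon RNA were placed in medium with 10 μg/ml puromycin at 37°C in 5% CO2. Luciferase in lysates was read by luminometer at hourly time points after transfection. Two experiments were averaged.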
# Poliovirus 1 [16] = test: Antiviral activity against Human poliovirus type 1 infected in mouse assessed as viral titer in spleen at 10 mg/kg, ip administered 1 hr post infection once daily for 5 days measured after 10 days by plaque assay; format: functional, organism-based; set-up: dose 10 mg/kg
# Poliovirus 1 [17] = test: Antiviral activity against Human poliovirus type 1 infected in mouse assessed as viral titer in small intestine at 10 mg/kg, ip administered 1 hr post infection once daily for 5 days measured after 10 days by plaque assay; format: functional, organism-based; set-up: dose 10 mg/kg
# Poliovirus 1 [18] = test: Antiviral activity against Human poliovirus type 1 infected in mouse assessed as viral titer in large intestine at 10 mg/kg, ip administered 1 hr post infection once daily for 5 days measured after 8 days by plaque assay; format: functional, organism-based; set-up: dose 10 mg/kg
# Poliovirus 1 [19] = test: Antiviral activity against Human poliovirus type 1 infected in mouse assessed as protection from virus-induced death at 10 mg/kg, ip administered 1 hr post infection once daily for 5 days measured after 8 days by plaque assay; format: functional, organism-based; set-up: dose 10 mg/kg; outline: as §2
# Poliovirus 1 [20] = test: Antiviral activity against Human poliovirus type 1 infected in mouse assessed as viral titer in brain 10 mg/kg, ip administered 1 hr post infection once daily for 5 days measured after 8 days by plaque assay; format: functional, organism-based; set-up: dose 10 mg/kg
# Poliovirus 1 [21] = test: Antiviral activity against Human poliovirus type 1 infected in mouse assessed as viral titer in spinal cord at 10 mg/kg, ip administered 1 hr post infection once daily for 5 days measured after 8 days by plaque assay; format: functional, organism-based; set-up: dose 10 mg/kg
# Poliovirus 1 [22] = test: Antiviral activity against Human poliovirus type 1 infected in mouse assessed as protection from virus-induced death at 10 mg/kg, ip administered 1 hr post infection once daily for 5 days measured after 7 days by plaque assay; format: functional, organism-based; set-up: dose 10 mg/kg; outline: as §2
# Poliovirus 1 [23] = test: Antiviral activity against Human poliovirus type 1 infected in mouse assessed as protection from virus-induced paralytic symptom at 10 mg/kg, ip administered 1 hr post infection once daily for 5 days measured after 7 days by plaque assay; format: functional, organism-based; set-up: dose 10 mg/kg; outline: as §2
# Poliovirus 1 [24] = test: Antiviral activity against Human poliovirus type 1 infected in mouse assessed as protection from virus-induced paralytic symptom at 10 mg/kg, ip administered 1 hr post infection once daily for 5 days measured after 8 days by plaque assay; format: functional, organism-based; set-up: dose 10 mg/kg; outline: as §2
# Poliovirus 1 [25] = test: Antiviral activity against Human poliovirus type 1 infected in mouse assessed as viral titer in muscle at 10 mg/kg, ip administered 1 hr post infection once daily for 5 days measured after 7 days by plaque assay; format: functional, organism-based; set-up: dose 10 mg/kg; settings: Muscle tissue
# Poliovirus 1 [26] = test: Antiviral activity against Human poliovirus type 1 infected in mouse assessed as viral titer in spinal cord at 10 mg/kg, ip administered 1 hr post infection once daily for 5 days measured after 10 days by plaque assay; format: functional, organism-based; set-up: dose 10 mg/kg
# HeLa [27] = test: Cytotoxicity against human HeLa cell after 21 hrs by MTS assay; format: functional, cell-based
# Outline: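 Uninfected HeLa cells were exposed to a range of PPMO concentrations for 21 h, then read by MTS assay (4 h, absorbance 492 nm) against water-mock cells set to 100%. CC50 was taken from the concentration–viability curve, and triplicate samples were averaged.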
# Poliovirus 1 [28] = test: Antiviral activity against Human poliovirus type 1 infected in mouse assessed as viral titer in small intestine at 10 mg/kg, ip administered 1 hr post infection once daily for 5 days measured after 7 days by plaque assay; format: functional, organism-based; set-up: dose 10 mg/kg
# Poliovirus 1 [29] = test: Antiviral activity against Human poliovirus type 1 infected in mouse assessed as viral titer in spinal cord at 10 mg/kg, ip administered 1 hr post infection once daily for 5 days measured after 7 days by plaque assay; format: functional, organism-based; set-up: dose 10 mg/kg
# Poliovirus 1 [30] = test: Antiviral activity against Human poliovirus type 1 infected in mouse assessed as viral titer in spleen at 10 mg/kg, ip administered 1 hr post infection once daily for 5 days measured after 8 days by plaque assay; format: functional, organism-based; set-up: dose 10 mg/kg
structure (smiles),measurement,setting,value
Cc1cn([C@H]2CN(P(=O)(OC[C@@H]3CN(P(=O)(OC[C@@H]4CNC[C@H](n5cnc6c(=O)[nH]c(N)nc65)O4)N(C)C)C[C@H](n4cnc5c(N)ncnc54)O3)N(C)C)C[C@@H](COP(=O)(N(C)C)N3C[C@@H](COP(=O)(N(C)C)N4C[C@@H](COP(=O)(N(C)C)N5C[C@@H](COP(=O)(N(C)C)N6C[C@@H](COP(=O)(N(C)C)N7C[C@@H](COP(=O)(N(C)C)N8C[C@@H](COP(=O)(N(C)C)N9C[C@@H](COP(=O)(N(C)C)N%10C[C@@H](COP(=O)(N(C)C)N%11C[C@@H](COP(=O)(N(C)C)N%12C[C@@H](COP(=O)(N(C)C)N%13C[C@@H](COP(=O)(N(C)C)N%14C[C@@H](COP(=O)(N(C)C)N%15C[C@@H](COP(=O)(N(C)C)N%16C[C@@H](COP(=O)(N(C)C)N%17C[C@@H](COP(=O)(N(C)C)N%18C[C@@H](COP(=O)(N(C)C)N%19C[C@@H](COP(=O)(N(C)C)N%20C[C@@H](COP(=O)(N(C)C)N%21C[C@@H](COP(=O)(N(C)C)N%22CCN(C(=O)CCNC(=O)CCCCCNC(=O)[C@H](CCCNC(=N)N)NC(=O)CCCCCNC(=O)[C@H](CCCNC(=N)N)NC(=O)[C@H](CCCNC(=N)N)NC(=O)CCCCCNC(=O)[C@H](CCCNC(=N)N)NC(=O)[C@H](CCCNC(=N)N)NC(=O)CCCCCNC(=O)[C@H](CCCNC(=N)N)NC(=O)[C@H](CCCNC(=N)N)NC(=O)CCCCCNC(=O)[C@@H](N)CCCNC(=N)N)CC%22)O[C@@H](n%22cnc%23c(=O)[nH]c(N)nc%23%22)C%21)O[C@@H](n%21cnc%22c(N)ncnc%22%21)C%20)O[C@@H](n%20cnc%21c(N)ncnc%21%20)C%19)O[C@@H](n%19cnc%20c(N)ncnc%20%19)C%18)O[C@@H](n%18ccc(N)nc%18=O)C%17)O[C@@H](n%17cnc%18c(N)ncnc%18%17)C%16)O[C@@H](n%16ccc(N)nc%16=O)C%15)O[C@@H](n%15cnc%16c(=O)[nH]c(N)nc%16%15)C%14)O[C@@H](n%14cnc%15c(=O)[nH]c(N)nc%15%14)C%13)O[C@@H](n%13cnc%14c(N)ncnc%14%13)C%12)O[C@@H](n%12ccc(N)nc%12=O)C%11)O[C@@H](n%11cnc%12c(N)ncnc%12%11)C%10)O[C@@H](n%10ccc(N)nc%10=O)C9)O[C@@H](n9ccc(N)nc9=O)C8)O[C@@H](n8ccc(N)nc8=O)C7)O[C@@H](n7cnc8c(N)ncnc87)C6)O[C@@H](n6cnc7c(N)ncnc76)C5)O[C@@H](n5cnc6c(N)ncnc65)C4)O[C@@H](n4cnc5c(=O)[nH]c(N)nc54)C3)O2)c(=O)[nH]c1=O (some centres not stated),Activity,Vero,Non-toxic
same,Activity,Poliovirus 1 [1],inactive
same,Activity,HeLa [2],Non-toxic
same,Activity,Poliovirus 1 [3],Active
same,Activity,Poliovirus 1 [4],Active
same,Activity,SK-N-MC,Non-toxic
same,Activity,Poliovirus 1 [5],Active
same,Activity,Poliovirus 1 [6],Active
same,Activity,Poliovirus 1 [7],inactive
same,Activity,HeLa [8],Toxic
same,Activity,Poliovirus 1 [9],inactive
same,Activity,Poliovirus 1 [10],inactive
same,Activity,Poliovirus 1 [11],inactive
same,IC50,Poliovirus 1 [12],2000 nM
same,Activity,Poliovirus 1 [13],Active
same,Activity,Poliovirus 1 [14],Active
same,Activity,Poliovirus 1 [15],inactive
same,Activity,Poliovirus 1 [16],inactive
same,Activity,Poliovirus 1 [17],Active
same,Activity,Poliovirus 1 [18],inactive
same,Activity,Poliovirus 1 [19],Active
same,Activity,Poliovirus 1 [20],Active
same,Activity,Poliovirus 1 [21],Active
same,Activity,Poliovirus 1 [22],Active
same,Activity,Poliovirus 1 [23],Active
same,Activity,Poliovirus 1 [24],Active
same,Activity,Poliovirus 1 [25],inactive
same,Activity,Poliovirus 1 [26],Active
same,CC50,HeLa [27],52 µM
same,Activity,Poliovirus 1 [28],Active
same,Activity,Poliovirus 1 [29],Active
same,Activity,Poliovirus 1 [30],inactive
